Measured values gathered from unrelated publications.
Protocols differ between the studies behind these lines.
Target: MAP/microtubule affinity-regulating kinase 3 (MARK3, Homo sapiens, UniProt P27448)

O=C(NS(=O)(=O)c1ccc(NCC2CCOCC2)c([N+](=O)[O-])c1)c1ccc(N2CCN(Cc3ccc(C(F)(F)F)cc3-c3ccc(Cl)cc3)CC2)cc1Oc1cnc2[nH]ccc2c1  remaining binding (cell-free assay; competition with immobilised ligand; 1 µM): 100%
CCCCNc1ncc2c(-c3ccc(F)cc3)nn(C[C@H]3CC[C@H](N)CC3)c2n1  inhibition (target engagement in cells; inhibitor; chemoproteomics; 20 mM): 33.9%
COc1cc2ncnc(Nc3ccc(Oc4ccccc4)cc3C)c2cc1OC  inhibition (enzyme activity; inhibitor; 1 µM): 8%
Cc1nn(CC(F)(F)F)cc1Nc1nccc(NCCc2cnc[nH]2)n1  remaining activity (enzyme activity; inhibitor; radiometric; 1 µM): 126%
Nc1ncnc2occ(-c3ccc(NC(=O)Nc4cc(C(F)(F)F)ccc4F)cc3)c12  remaining signal (cell-free assay; inhibitor; 20 µM): 15%
O=C1Nc2ccc(Cl)cc2C1=Cc1cc(Cl)c(O)c(Cl)c1  remaining signal (cell-free assay; 0.5 µM): 81.1%
O=C(Nc1cnc(Oc2ccc(F)cc2)nc1)N1CCc2ncccc2[C@@H]1c1ccc(F)cc1  remaining binding (cell-free assay; competition with immobilised ligand; 1 µM): 100%
O=C(NCCCNc1nc(Nc2cccc(CN3CCOCC3)c2)ncc1C1CC1)C1CCC1  remaining activity (enzyme activity; inhibitor; radiometric; 1 µM): -1%
CCS(=O)(=O)c1cc2cc(C[C@](O)(CC(C)(C)c3ccc(F)cc3C(N)=O)C(F)(F)F)[nH]c2cn1  remaining binding (cell-free assay; competition with immobilised ligand; 1 µM): 100%
O=C(CSc1nc2nccnc2c(=O)n1CCc1ccccc1)Nc1nccs1  inhibition (enzyme activity; inhibitor; 10 µM): 7%
CN1CCc2cc(Nc3ncc(C4CC4)c(NCCCNC(=O)C4CCC4)n3)ccc2C1  remaining activity (enzyme activity; inhibitor; radiometric; 1 µM): -4%
O=C1NC(=O)c2cc(Nc3ccc(F)cc3)c(Nc3ccc(F)cc3)cc21  remaining signal (cell-free assay; 0.5 µM): 90.8%
CN(C)c1ncnc(-c2ccc3nc(Nc4cc(CN5CCN(C(=O)CC(F)(F)F)CC5)ccn4)[nH]c3c2)c1Cl  remaining binding (cell-free assay; competition with immobilised ligand; 1 µM): 100%
Cc1nn(CC(F)(F)F)cc1Nc1ncc(C2CC2)c(NCCc2c[nH]cn2)n1  remaining activity (enzyme activity; inhibitor; radiometric; 1 µM): 96%
Nc1nc(Nc2ccccc2)sc1C(=O)c1c(F)cccc1F  remaining activity (enzyme activity; inhibitor; 10 µM): 25%
CCN(CC)CCNC(=O)c1c(C)[nH]c(/C=C2\C(=O)Nc3ccc(F)cc32)c1C  remaining signal (cell-free assay; 0.5 µM): 30.4%
O=C(Nc1cnn(-c2csc(C(=O)NC3COC3)c2)c1)Nc1ccccc1Cl  remaining activity (enzyme activity; inhibitor; 5 µM): 98.2%
C[C@@H]1CN(c2cc(-c3n[nH]c4ccc(OC5(C)CC5)cc34)ncn2)C[C@H](C)O1  remaining binding (cell-free assay; competition with immobilised ligand; 0.1 µM): 73%
CN(c1ncccc1CNc1nc(Nc2ccc3c(c2)CC(=O)N3)ncc1C(F)(F)F)S(C)(=O)=O  inhibition (enzyme activity; inhibitor; 1 µM): 83.5%
FC(F)(F)Oc1cccc(-c2cnc3ccc(-c4ccncc4)nn23)c1  activity vs control (enzyme activity; inhibitor; radiometric; 5 µM): 95%
CNc1cc(Oc2cc(C(=O)Nc3cc(N4CCN(C)CC4)cc(C(F)(F)F)c3)ccc2C)ncn1  inhibition (target engagement in cells; inhibitor; chemoproteomics; Huh-7; 1 µM): -18.5%
O=C(NCCCNc1ccnc(Nc2cccc(NC(=O)N3CCCC3)c2)n1)C1CCC1  remaining activity (enzyme activity; inhibitor; radiometric; 1 µM): 92%
CC(=O)N1CCC(c2ccc(C(=O)NC(=N)N)cc2C(F)(F)F)CC1  remaining binding (cell-free assay; competition with immobilised ligand; 1 µM): 88%
Cc1nn(CC(F)(F)F)cc1Nc1ncc(C2CC2)c(NCCCNC(=O)C2CCC2)n1  remaining activity (enzyme activity; inhibitor; radiometric; 1 µM): 96%
N#CCCc1ccc2c(c1)-c1[nH]c3ccc([N+](=O)[O-])cc3c1CC(=O)N2  remaining signal (cell-free assay; 0.5 µM): 67.3%
NS(=O)(=O)c1ccc(CNc2ccnc(Nc3cccc(CN4CCOCC4)c3)n2)cc1  remaining activity (enzyme activity; inhibitor; radiometric; 1 µM): 113%
Nc1c(C(=O)NCc2ccc(C(=O)NCCCC3CCCCC3)cc2)cnn1-c1ccccc1  remaining binding (cell-free assay; competition with immobilised ligand; 0.1 µM): 78%
COc1cccc2c(NCc3ccccc3)nc(-n3c(N)nc4ccccc43)nc12  inhibition (target engagement in cells; inhibitor; chemoproteomics; 20 mM): -1%
Cn1nc(C(F)(F)F)cc1-c1cnc(N2CCc3cc(S(=O)(=O)Nc4c(F)cc(Cl)cc4F)cc(N4CCCC4=O)c32)nc1  remaining binding (binding; competition with immobilised ligand; 1 µM): 12%
O=C(Nc1cccc(Nc2ncc(Br)c(NCCc3cnc[nH]3)n2)c1)N1CCCC1  remaining activity (enzyme activity; inhibitor; radiometric; 1 µM): -1%
